Data reported in the RNAGym collection of RNA variant scans (doi:10.1126/science.aae0568).
This sample holds only a part of the variants without activity.

B1: tRNA (parent)
chain: GUUCCGUUGGCGUAAUGGUAACGCGUCUCCCUCCUAAGGAGAAGACUGCGGGUUCGAGUCCCGUACGGAACG

Variants of: B1
Assay: yeast fitness relative to wild type (ratio to wild type); higher = fitter; tRNA-Arg(CCU), competitive growth, 37 C, YPD
How it was run: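 Variants of the tRNA-Arg(CCU) gene, chemically synthesised with a 3% per-site mutation rate at 69 sites, were placed at the native genomic locus in Saccharomyces cerevisiae. The pooled strains were competed in YPD at 37°C for 24 hours in six parallel replicates. Gene amplicons from the start population and from each end population were read by 100-nucleotide paired-end sequencing. Darwinian fitness relative to wild type came from changes in genotype frequencies; genotypes needed ≥ 100 starting reads, and estimates < 0.5 were set to 0.5.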
GUUCCGUUGGCGUAAUGGAAACGCGUCUCCUUCCUAAGGAGAAGACUGCGGGAUCGAGUCCCGUACGGAACG [U19A C31U U53A] showed a yeast fitness of at most 0.5. In the case of GUUCCGUUGGCGUAAUGGAAACGCGUCUGCCUCCUAAGGAGCAGAAUGGGGGUUCGAGUCCCGUACGGAACG [U19A C29G A42C C46A C49G], the yeast fitness is reported as at most 0.5. With GUUCCGUUGGCGUAAUGGAAACGCGACUCCCUCCUAAGGAGAAGACUGCGGGUUCGAGUCCCGUAAGGAACG [U19A U26A C66A] the yeast fitness was 0.585. Variant GUUCCGUUGGCGUAAUGGAAACGCAUCUCCCUCCUAAGGAGACGACUGCGGGGUCGAGUCCCCUACGGAACG [U19A G25A A43C U53G G63C] has a yeast fitness of at most 0.5. In the case of GUUCCGUUGGCGUAAUGGAAACGCGUCUCCCUUCUAAGGAGAAGACUGCGGGUUCGAGUCCCGUACGGAACG [U19A C33U], the yeast fitness is reported as 0.777. GUUCCGUUGGCGUAAUGGAAACGCAUCUCCCUCCUAAGGCGAAGAUUGCGGGUUCGAGUCCCGUACGGAACG [U19A G25A A40C C46U] showed a yeast fitness of 0.588. In the case of GUUCCGUUGGCGUAAUGGAAACGCGUCUCCCUCUUAAGGAGUAGACUGCGGGUUCGAGUCCCGUACGGAACG [U19A C34U A42U], the yeast fitness is reported as 0.543. In the case of GUUCCGUUGGCGUAAUGGAAACGCGUCUCCCUCCUAAGGAGAAGACUGCUGGUUCGAGUCCCGUACGGAACG [U19A G50U], the yeast fitness is reported as 0.817. Work on GUUCCGUUGGCGUAAUGGAAACGCGUCUUCCUCCUAAGGAGAAGACUGCGGGUUCGAGUCCCGUACGGAACG [U19A C29U] yielded a yeast fitness of 0.76. GUUCCGUUGGCGUAAUGGAAACGCGUCUCCCUCCUAAGGAGAAGACAGCGGGUUCGACUCCCGUACGGAACG [U19A U47A G58C] showed a yeast fitness of 0.602. GUUCCGUUGGCGUAAUGGAAACGCCUCUCCCUCCUAAGGAGAUGACUGCGGGUUCGAGUCCCGUACGGAACG [U19A G25C A43U] showed a yeast fitness of 0.657. With GUUCCGUUGGCGUAAUGGAAACGCGUCUCACUCCUAAGGAGAGGACUGUGGGUUAGAGUCCCGUACGGAACG [U19A C30A A43G C49U C55A] the yeast fitness was 0.64. For GUUCCGUUGGCGUAAUGGAAACCCGUCUCCCUCCUAAGGAGAAGACUGCGGGUUCGAGUCCCGUACGGAACG [U19A G23C], the yeast fitness was 0.549. In the case of GUUCCGUUGGCGUAAUGGAAACGCGUCUCACUCCUAAGGAGAAGACUGCGGGUUCGAGUCCCGUGCGGAACG [U19A C30A A65G], the yeast fitness is reported as 0.673. Variant GUUCCGUUGGCGUAAUGGAAACGCGUCUCCCUCCUAAGGAGAAGAAUGCGGGUUCGAGUCCCGUACGGUACG [U19A C46A A69U] has a yeast fitness of 0.752. With GUUCCGUUGGCGUAAUGGAAACGCGUCUCCCUCCUAAGGAGAAGACUGCGGGUUCGAGUCACGUACGCAACG [U19A C61A G68C] the yeast fitness was 0.648. GUUCCGUUGGCGUAAUGGAAACGCGUCUCGCUCCUAAGGCGAAGACUGCGGGUUCGAGUCCCGUACCGAACG [U19A C30G A40C G67C] showed a yeast fitness of at most 0.5. Work on GUUCCGUUGGCGUAAUGGAAACGCGUCUCCCUCCUAAGGAGAAGACUGUGGGUUCGAGUCCCGUACAGAACG [U19A C49U G67A] yielded a yeast fitness of 0.666. For GUUCCGUUGGCGUAAUGGAAACGCGUCUCCCUUCUUAGGAGAAGACUGCGGGUUCGAGUUCCGUACGGAACG [U19A C33U A36U C60U], the yeast fitness was at most 0.5. Work on GUUCCGUUGGCGUAAUGGAAACGCGUCUCACUCCUAAGGAGAGGACUGCGGGUUCGAGUCCCGUACGGAACG [U19A C30A A43G] yielded a yeast fitness of at most 0.5. GUUCCGUUGGCGUAAUGGAAACGCGUCUCCCUCCUAAGGAGAAGACCGCGGGUUCGAGUCCCGUACGGAACG [U19A U47C] showed a yeast fitness of 0.925. Variant GUUCCGUUGGCGUAAUGGAAACGCGUCUCCCUCCUAAGGAGAAGACAGCGGGUUCGAGUCCCGUACGGAACG [U19A U47A] has a yeast fitness of 0.837. For GUUCCGUUGGCGUAAUGGAAACGCGUCUCCCUCCUAAGGAGAAGACCGCGGGUUCGAGUCCCGUAUGGAACG [U19A U47C C66U], the yeast fitness was 0.751. With GUUCCGUUGGCGUAAUGGAAACGCCUCUCCCUACUAGGGAGAAGACUACGGGUUCGAGUCCCGUACGAAACG [U19A G25C C33A A37G G48A G68A] the yeast fitness was at most 0.5. With GUUCCGUUGGCGUAAUGGAAACGCGUCUCCCUCCUAAGGAGAAGAAUGCGGGUUCGAGUCCCGUACGGAACG [U19A C46A] the yeast fitness was 1.13. Work on GUUCCGUUGGCGUAAUGGAAACGCGUCUCCCUCCUAAGGAGAAGAUUGCGGGUUCGAGUCCCGUACGGAACG [U19A C46U] yielded a yeast fitness of 0.958. With GUUCCGUUGGCGUAAUGGAAACGCGUCACCCUCCUAUGGAGUAGACUGCGGGUUCGAGUCCCGUACGGAACG [U19A U28A A37U A42U] the yeast fitness was at most 0.5. Work on GUUCCGUUGGCGUAAUGGAAACGCGUCUCCCUCCUAAGGAGAAGACUGCGGGUUCGAGUCCAGUACGGAACG [U19A C62A] yielded a yeast fitness of 0.774. For GUUCCGUUGGCGUAAUGGAAACGCCUCUCCCUACUAGGGAGAAGACUGCGGGUUCGAGUCCCGUACGGAACG [U19A G25C C33A A37G], the yeast fitness was at most 0.5. GUUCCGUUGGCGUAAUGGAAACGCGUCUCCCUCCUAAGGAGAAGACGGCAGGUUCGAGUCCCGUACGGAACG [U19A U47G G50A] gave a yeast fitness of 0.55. Variant GUUCCGUUGGCGUAAUGGAAACGCGUCUCCAUCCUAGGGAGAAGACUGUGGGUUCGAGUCCCGUACGGAACG [U19A C31A A37G C49U] has a yeast fitness of at most 0.5. GUUCCGUUGGCGUAAUGGAAACGCGUCUCCCUCGUAAGGGGAAGACUGCGGGUUCGAGUCCCGUACGGAACG [U19A C34G A40G] gave a yeast fitness of at most 0.5. With GUUCCGUUGGCGUAAUGGAAACGCGUCUCCCUCCUAAGGAGAAGACUGCGGGUUCGAGUACCGUACGGAACG [U19A C60A] the yeast fitness was 0.623. With GUUCCGUUGGCGUAAUGGAAACGCGUCUCCCUCCUAAGGAGAAGACUGCGGGUUCGAGUUCCGUACGGAACG [U19A C60U] the yeast fitness was 0.819. For GUUCCGUUGGCGUAAUGGAAACGCGUCUCCCUCCUAAGGACAAGACUGCGGGUUGGAGUCCCGUAGGGAACG [U19A G41C C55G C66G], the yeast fitness was at most 0.5. In the case of GUUCCGUUGGCGUAAUGGAAACGCGUCUCCCUCCUAAGGAGAAGACUGCGGGUUGGGGUCCCGUACGGAACG [U19A C55G A57G], the yeast fitness is reported as 0.5. For GUUCCGUUGGCGUAAUGGAAACGCGUCUCCCUCCUAAGGAGAAGACUGCGGGUUCGAGUCCCAUACGGAACG [U19A G63A], the yeast fitness was 0.952. Work on GUUCCGUUGGCGUAAUGGAAACGCGCCUCACUCCUAAGGAGAAGACUGCGGGUUCGAGUCCCGUACGGAACG [U19A U26C C30A] yielded a yeast fitness of 0.639.
